Source: ChEMBL document CHEMBL1140264, “Sulfur-substituted alpha-alkyl phenethylamines as selective and reversible MAO-A inhibitors: biological activities, CoMFA analysis, and active site modeling” (J Med Chem, 2005)

Experiments:
[1] = target: T1, Amine oxidase [flavin-containing] A (Rattus norvegicus, UniProt P21396); assay: Inhibitory concentration against monoamine oxidase A in rat brain mitochondrial suspension; format: tissue-based
T1 sequence (P21396 whole entry): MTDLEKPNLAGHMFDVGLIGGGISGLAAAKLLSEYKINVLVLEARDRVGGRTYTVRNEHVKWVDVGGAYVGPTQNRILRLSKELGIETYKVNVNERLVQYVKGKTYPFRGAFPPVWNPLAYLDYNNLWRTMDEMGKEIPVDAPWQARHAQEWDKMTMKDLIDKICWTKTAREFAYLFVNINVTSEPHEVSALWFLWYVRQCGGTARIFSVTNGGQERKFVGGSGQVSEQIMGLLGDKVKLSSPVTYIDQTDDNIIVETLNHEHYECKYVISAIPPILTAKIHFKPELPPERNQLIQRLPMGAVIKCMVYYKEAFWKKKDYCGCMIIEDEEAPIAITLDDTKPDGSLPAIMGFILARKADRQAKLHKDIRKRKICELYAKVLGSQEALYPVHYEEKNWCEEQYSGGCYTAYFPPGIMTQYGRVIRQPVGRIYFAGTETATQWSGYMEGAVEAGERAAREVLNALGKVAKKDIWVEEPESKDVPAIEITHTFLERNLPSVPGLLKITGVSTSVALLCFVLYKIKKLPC
Method in brief: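 Crude brain mitochondrial suspension from male Sprague-Dawley rats (180-220 g). MAO-A substrate 5-HT 100 µM; substrate and deaminated metabolite measured by HPLC with electrochemical detection. Inhibition relative to enzyme treated identically without inhibitor. IC50 from % inhibition vs -log[I] curves, 5-8 concentrations each in triplicate; mean ± SD of at least two independent experiments.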

[2] = target: T1, Amine oxidase [flavin-containing] A; assay: Percent inhibition of rat brain monoamine oxidase A in mitochondrial suspension with 30 minutes pre-incubation at 10e-7 M; settings: 0.5 h
[3] = target: T1, Amine oxidase [flavin-containing] A; assay: Percent inhibition of rat brain monoamine oxidase A in mitochondrial suspension after 10 minutes pre-incubation before washing at 10e-7 M
Method in brief: (§1)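 Crude rat brain mitochondrial suspension preincubated 10 min with inhibitor, then washed three times by centrifugation and resuspension. MAO-A activity measured before and after washing by HPLC-ED with 5-HT (100 µM) as selective substrate, against control preparations. Mean ± SD of triplicate determinations.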

[4] = target: T1, Amine oxidase [flavin-containing] A; assay: Percent inhibition of rat brain monoamine oxidase A in mitochondrial suspension without pre-incubation at 10e-7 M
[5] = target: T1, Amine oxidase [flavin-containing] A; assay: Percent inhibition of rat brain monoamine oxidase A in mitochondrial suspension after 10 minutes pre-incubation and washing at 10e-7 M; method in brief: as §1

| SMILES | IC50 [1] [µM] | also measured |
| --- | --- | --- |
| COc1cc(CC(C)N)c(OC)cc1C (configuration not stated) [DOM] | 24 |  |
| CCCSc1cc(OC)c(CC(C)N)cc1OC (configuration not stated) | 2.4 | Inhibition [2]: 20%; Inhibition [3]: 20%; Inhibition [4]: 15.7%; Inhibition [5]: 0% |
| COc1cc(Cl)c(CC(C)N)c(OC)c1 (configuration not stated) | 0.07 | Inhibition [3]: 58%; Inhibition [5]: 0% |
| CC(C)CSc1ccc(CC(C)N)cc1 (configuration not stated) | 0.4 |  |
| CSc1ccc(CC(C)N)cc1 (configuration not stated) [4-METHYLTHIOAMPHETAMINE] | 0.2 |  |
| CCSc1cc(OC)c(CC(C)N)c(OC)c1 (configuration not stated) | 0.08 | Inhibition [2]: 33%; Inhibition [3]: 40%; Inhibition [4]: 23.7%; Inhibition [5]: 0% |
| CCCCSc1cc(OC)c(CC(C)N)cc1OC (configuration not stated) | 2.9 |  |
| CCCSc1cc(OC)c(CC(N)CC)cc1OC (configuration not stated) | 7.6 |  |
| CCCCCSc1cc(OC)c(CC(C)N)cc1OC (configuration not stated) | 14.3 |  |
| CCSc1cc(OC)c(CC(C)N)cc1OC (configuration not stated) | 3.8 |  |
| COc1cc(SC)cc(OC)c1CC(C)N (configuration not stated) | 0.3 |  |
| CCSc1ccc(CC(C)N)cc1 (configuration not stated) | 0.1 |  |
| CCC(Cc1cc(OC)c(SC)cc1OC)NC (configuration not stated) | 15.5 |  |
| COc1cc(SCCc2ccccc2)c(OC)cc1CC(C)N (configuration not stated) | > 100 |  |
| COc1ccc(CC(C)N)cc1OC (configuration not stated) | 20 |  |
| COc1cc(CC(C)N)c(OC)cc1I (configuration not stated) | 44 |  |
| COc1ccc(CC(C)N)c(OC)c1 (configuration not stated) | 0.6 |  |
| CCSc1cc(OC)c(CC(C)NC)cc1OC (configuration not stated) | 1.4 |  |
| COc1cc([N+](=O)[O-])c(OC)cc1CC(C)N (configuration not stated) | > 100 |  |

| SMILES | IC50 [1] [µM] | also measured |
| --- | --- | --- |
| COc1cc(CC(C)N)c(OC)cc1Br (configuration not stated) [BROLAMFETAMINE] | 100 |  |
| CCOc1ccc(CC(C)N)cc1 (configuration not stated) | 0.2 |  |
| CCCSc1cc(OC)c(CC(C)NC)cc1OC (configuration not stated) | 0.3 |  |
| COc1cc(Br)c(CC(C)N)cc1OC (configuration not stated) | 9.3 |  |
| COc1cc(SC)c(OC)cc1CC(C)N (configuration not stated) | 5.2 |  |
| COc1cc(SC(C)C)c(OC)cc1CC(C)N (configuration not stated) | 27.3 |  |
| CCSc1cc(OC)c(CC(N)CC)cc1OC (configuration not stated) | 11.8 |  |
| COc1cc(OC)c(CC(C)N)cc1Br (configuration not stated) | 13 |  |
| CNC(C)Cc1cc(OC)c(SC)cc1OC (configuration not stated) | 1.8 |  |
| COc1cc(C(F)(F)F)c(OC)cc1CC(C)N (configuration not stated) | > 100 |  |
| COc1ccc(OC)c(CC(C)N)c1 (configuration not stated) | > 100 |  |
| CCSc1cc(OC)c(CC(CC)NC)cc1OC (configuration not stated) | 4.5 |  |
| COc1cc(OC)c(CC(C)N)c(OC)c1 (configuration not stated) | 0.4 |  |
| COc1ccc(CC(C)N)cc1 (configuration not stated) [PARA-METHOXYAMPHETAMINE] | 0.3 |  |
| COc1cc(CC(C)N)c(OC)cc1N (configuration not stated) | > 100 |  |
| CCCSc1cc(OC)c(CC(CC)NC)cc1OC (configuration not stated) | 1.4 |  |
| CCC(N)Cc1cc(OC)c(SC)cc1OC (configuration not stated) | 30.9 |  |
| CC(N)Cc1ccc(Cl)cc1 (configuration not stated) | 4 |  |
